The values that follow come from ChEMBL document CHEMBL1124717, “Structural requirements for agonist actions at the benzodiazepine receptor: studies with analogues of 6-(benzyloxy)-4-(methoxymethyl)-beta-carboline-3-carboxylic acid ethyl ester” (J Med Chem, 1990).

Series [1] addresses GABA-A receptor; anion channel. The series is described as follows: In vitro inhibition of [3H]flunitrazepam binding to GABA-A Benzodiazepine receptor of rat cerebral cortex membranes. The class given is cell membranes, Membrane. In short, it runs like this:
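Washed rat cerebral cortex membranes (adult male Sprague-Dawley, 175–250 g) in 50 mM Tris-HCl pH 7.4, three wash spins at 20000g. Incubated with [3H]flunitrazepam (final 0.9–1.1 nM) and six to eight inhibitor concentrations for 120 min at 4 °C, then filtered. Nonspecific binding defined with Ro 15-1788 (10 μM). IC50 from sigmoid fit; mean of at least two determinations.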

Series [2] can be described thus: Partition coefficient (logP). In kind it is physicochemical. The conditions noted are these: octanol/water.
The next series has as its system Mus musculus. Briefly: In vivo anticonvulsant activity was determined in male NIH/Swiss mice after intraperitoneal administration; Antagonist. In kind it is functional, organism-based. The essentials:
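Male NIH/Swiss mice (20–25 g) dosed ip with drug in 20% diluted Emulphor/80% saline, or vehicle. Antagonism run in groups of 10: test agent at various doses, diazepam (2.5 mg/kg) 15 min later, then PTZ challenge (80 mg/kg) after another 15 min. Seizures scored over 15 min. EC50 read graphically from percent convulsions versus log dose.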

pIC50: −log10 of the molar value.

In the case of `CCOC(=O)c1[nH]cc2nc3ccc(O)cc3c-2c1COC`, the pIC50 in series [1] was 9.05. Moreover, in series [2], the logP worked out at 1.44.

In the case of `CCOC(=O)c1[nH]cc2nc3ccc(OC)cc3c-2c1COC`, the negative logarithm of the IC50 (pIC50) in series [1] was 9.30. Besides, in the series with Mus musculus, the EC50 was 1.25 mg/kg.

In turn, `CCOC(=O)c1cc2c3cc(OCc4ccccc4)ccc3nc-2c[nH]1` showed a pIC50 in series [1] of 8.05.

In the case of `CCOC(=O)c1ncc2c(c1CC)c1cc(OCc3ccccc3)ccc1n2C`, in series [1], the pIC50 was < 5.30.

On to `CCOC(=O)c1cc2c3cc(OCc4ccccc4)ccc3n(C)c2cn1`, for which, in series [1], the pIC50 was < 5.30.

The molecule `CCOC(=O)c1ncc2[nH]c3ccc(OCc4ccccc4)cc3c2c1COC` showed a pIC50 in series [1] of 9.00. The molecule further came in with a logP in series [2] of 3.97.

`CCOC(=O)c1[nH]cc2nc3ccc(OCc4ccccc4)cc3c-2c1CC`: the pIC50 in series [1] was 7.66.

Molecule `CCOC(=O)c1ncc2c(c1COC)c1cc(OCc3ccccc3)ccc1n2C` showed a pIC50 in series [1] of 6.02.

`CCOC(=O)c1ncc2[nH]c3ccccc3c2c1COC` had a pIC50 in series [1] of 8.64. The molecule also yielded an EC50 in the series on Mus musculus of 15 mg/kg.
